Data from ChEMBL document CHEMBL2412983, “Synthesis and evaluation of N⁸-acetylspermidine analogues as inhibitors of bacterial acetylpolyamine amidohydrolase” (Bioorg Med Chem, 2013).

Key:
[1] = molecular target: T1, Acetylpolyamine amidohydrolase (Mycoplana ramosa, UniProt Q48935); test: Inhibition of Mycoplana ramosa APAH expressed in Escherichia coli BL21 (DE3) using BML-KI104 as substrate after 30 mins by fluorimetric assay
T1 sequence (Q48935 whole entry): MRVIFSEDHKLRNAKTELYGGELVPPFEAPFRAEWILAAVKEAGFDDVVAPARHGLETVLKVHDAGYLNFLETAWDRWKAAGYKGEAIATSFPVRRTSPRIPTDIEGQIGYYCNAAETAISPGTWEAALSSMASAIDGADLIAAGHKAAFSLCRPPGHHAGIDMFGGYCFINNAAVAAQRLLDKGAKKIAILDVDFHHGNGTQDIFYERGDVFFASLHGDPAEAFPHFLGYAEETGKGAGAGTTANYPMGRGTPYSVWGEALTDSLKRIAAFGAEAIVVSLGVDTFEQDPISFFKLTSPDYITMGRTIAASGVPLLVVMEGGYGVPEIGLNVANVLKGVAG
Procedure, shortened: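 Recombinant enzyme purified from E. coli, 250 nM, at 25 °C with 150 μM Fluor-de-Lys acetyl substrate and 0–100 mM inhibitor. Buffer was 25 mM Tris pH 8.2, 137 mM NaCl, 2.7 mM KCl, 1 mM MgCl2, with 100 μM TCEP only for the thiol compound. Stopped at 30 min with 100 μM M344 plus developer. Fluorescence (ex 355/em 460 nm) was read after 45 min. Each concentration was run in triplicate in separate experiments.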

[2] = Inhibition of N8-acetylspermidine deacetylase in rat liver subcellular extract; details: read-out: Ki(app)

SMILES	IC50 [1] [µM]	Ki [2] [µM]
NCCCNCCCCCC(=O)C(F)(F)F	0.27	–
CC(=O)SCC(=O)CCCCCNCCCN	39	–
NCCCNCCCCCC(=O)NO	0.39	0.001
NCCCNCCCCCS	26	–
CS(=O)(=O)CCCCCNCCCN	10000	–
NCCCNCCCCCB(O)O	230	–
NCCCNCCCCCC(=O)O	1800	–
COCC(=O)CCCCCNCCCN	380	–
CC(=O)SCCCCCNCCCN	1900	–
CC(=O)CCCCCNCCCN	160	–
